Test [1] concerns the target Insulin-degrading enzyme (Homo sapiens) (UniProt P14735). Kind of test: Inhibition of recombinant human IDE using ATTO 655-Cys-Lys-Leu-Val-Phe-Phe-Ala-Glu-Asp-Trp as substrate at 0.4 uM measured after 45 mins by fluorescence assay relative to control.
Test [2] is described as follows: Inhibition of bacterial VIM-4 (unknown origin) expressed in Escherichia coli EXPRESS BL21(DE3) assessed as inhibition constant by measuring rate of substrate hydrolysis by UV-visible spectrophotometry. Also noted: species or system Bacteria. In a few lines:
(§1)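 Reporter-substrate assay with purified MBL (1–70 nM final) in 50 mM HEPES pH 7.5 at 30 °C. […] Inhibitor 0.5–1000 μM final. Ki derived from the v0/vi vs [I] slope assuming competitive inhibition, or from a Dixon plot. Ki given when inhibition >70%, otherwise % inhibition at 100 μM. Triplicate.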

In test [3] the test system is Bacteria. Briefly: Inhibition of bacterial NDM-1 (unknown origin) expressed in Escherichia coli EXPRESS BL21(DE3) assessed as inhibition constant by measuring rate of substrate hydrolysis at 100 uM by UV-visible spectrophotometry relative to control. The gist of the method:
as §1

The test system of test [4] is Pseudomonas aeruginosa. Briefly: Antimicrobial activity against blaVIM-2-producing multidrug-resistant Pseudomonas aeruginosa VA-182/00 clinical isolate assessed as meropenem MIC at 32 ug/ml by broth microdilution method (reference value: 128 ug/ml). The class given is functional. Conditions: dose 32 µg/ml. In a few lines:
(§2)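 Inoculum was 5×10^4 CFU/well. Each inhibitor was present at a fixed 32 μg/mL, and MICs were also taken without inhibitor.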
(In general: Dilution methods test growth across graded concentrations, often in twofold steps.)

Test [5] deals with Bacteria. Kind of test: Competitive inhibition of bacterial VIM-2 (unknown origin) assessed as Zn(II) content by at 48 uM by overnight equilibrium dialysis. The gist of the method:
(§3)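 VIM-2 or NDM-1 (3 μM final) in 50 mM HEPES pH 7.5 mixed with compound at 0–48 μM. Incubated 1 h on ice, then dialysed overnight at 4 °C against 50 mM HEPES pH 7.5. Zn(II) content measured by atomic absorption at 213.86 nm against a zinc standard curve. Each point averages three samples.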
(In equilibrium dialysis only unbound substance equilibrates across the membrane.)

The test system of test [6] is Bacteria. Kind of test: Inhibition of bacterial IMP-1 (unknown origin) expressed in Escherichia coli EXPRESS BL21(DE3) assessed as inhibition constant by measuring rate of substrate hydrolysis at 100 uM by UV-visible spectrophotometry relative to control. The gist of the method:
as §1

In test [7] the test system is Escherichia coli. Briefly: Antimicrobial activity against blaNDM-1-producing multidrug-resistant Escherichia coli SI-004 clinical isolate assessed as meropenem MIC at 32 ug/ml by broth microdilution method (reference value: 64 ug/ml).
The test system of test [8] is Klebsiella pneumoniae. Kind of test: Antimicrobial activity against blaVIM-1-producing multidrug-resistant Klebsiella pneumoniae K47-25 clinical isolate assessed as meropenem MIC at 32 ug/ml by broth microdilution method (reference value: […] ug/ml). It counts as functional. Conditions: dose 32 µg/ml. In a few lines:
as §2

Test [9] concerns Bacteria. Kind of test: Inhibition of bacterial NDM-1 (unknown origin) assessed as ternary complex formation using 10 uM enzyme concentration at 50 uM by native MS analysis. In a few lines: (§4)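 Purified VIM-2 or NDM-1 was given 2 mM TCEP and 2 equiv ZnCl2, incubated 1 h, and dialysed overnight into 100 mM ammonium acetate pH 7.5. Enzyme at 10 μM was then incubated 5 min with 50 μM compound. Positive-mode nanoESI on an Orbitrap, scanning m/z 1000–4000. Species assigned from deconvoluted masses.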

Test [10] concerns Klebsiella pneumoniae. Briefly: Antimicrobial activity against blaVIM-4-producing multidrug-resistant Klebsiella pneumoniae VA-416/02 clinical isolate assessed as meropenem MIC at 32 ug/ml by broth microdilution method (reference value: […] ug/ml). The class given is functional. To be noted: dose 32 µg/ml. In a few lines: as §2
For test [11], the system named is Bacteria. Briefly: Inhibition of bacterial VIM-2 (unknown origin) assessed as ternary complex formation using 10 uM enzyme concentration at 50 uM by native MS analysis. The gist of the method:
as §4

Test [12] deals with Bacteria. Kind of test: Competitive inhibition of bacterial NDM-1 (unknown origin) assessed as Zn(II) content at 48 uM by overnight equilibrium dialysis. The gist of the method:
as §3

Test [13] in a line: Inhibition of bacterial VIM-1 (unknown origin) expressed in Escherichia coli EXPRESS BL21(DE3) assessed as inhibition constant by measuring rate of substrate hydrolysis by UV-visible spectrophotometry. Also noted: species or system Bacteria. In a few lines:
as §1

Test [14] in a line: Inhibition of bacterial VIM-2 (unknown origin) expressed in Escherichia coli EXPRESS BL21(DE3) assessed as inhibition constant by measuring rate of substrate hydrolysis by UV-visible spectrophotometry. Also noted: species or system Bacteria. The gist of the method:
as §1

The nature of test [15]: Inhibition of bacterial Metallo-beta-lactamase IMP-1 (unknown origin). Also noted: species or system Bacteria. The gist of the method: as §1
The nature of test [16]: Inhibition of bacterial Metallo-beta-lactamase VIM-2 (unknown origin). Also noted: species or system Bacteria. In a few lines:
as §1

The nature of test [17]: Inhibition of bacterial Metallo-beta-lactamase VIM-1 (unknown origin). Also noted: species or system Bacteria. In a few lines: as §1
A short description of test [18]: Inhibition of bacterial Metallo-beta-lactamase VIM-4 (unknown origin). Also noted: species or system Bacteria. In a few lines:
as §1

Test [19] deals with Bacteria. Briefly: Inhibition of bacterial Metallo-beta-lactamase NDM-1 (unknown origin) at 100 uM relative to control. The gist of the method:
as §1

A short description of test [20]: Inhibition of bacterial Metallo-beta-lactamase NDM-1 (unknown origin). Also noted: species or system Bacteria. The gist of the method:
as §1

Test [21] has as its system Pseudomonas aeruginosa. Kind of test: Antimicrobial activity against blaVIM-2-producing multidrug-resistant Pseudomonas aeruginosa VA-182/00 clinical isolate. It counts as functional.
For test [22], the system named is Escherichia coli. Kind of test: Antimicrobial activity against blaNDM-1-producing multidrug-resistant Escherichia coli SI-004 clinical isolate. It counts as functional. In a few lines: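 Broth microdilution per CLSI in cation-supplemented Mueller–Hinton broth with an inoculum of 5×10^4 CFU/well.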
Test [23] in a line: Inhibition of bacterial NDM-1 (unknown origin) expressed in Escherichia coli EXPRESS BL21(DE3) assessed as inhibition constant by measuring rate of substrate hydrolysis by UV-visible spectrophotometry. Also noted: species or system Bacteria. In a few lines:
as §1

Test [24] relates to Bacteria. Kind of test: Inhibition of bacterial Metallo-beta-lactamase VIM-1 (unknown origin) at 100 uM relative to control. The gist of the method:
as §1

This passage reports inhibition, Ki and MIC results from ChEMBL document CHEMBL5236609, “Optimization of 1,2,4-Triazole-3-thiones toward Broad-Spectrum Metallo-β-lactamase Inhibitors Showing Potent Synergistic Activity on VIM- and NDM-1-Producing Clinical Isolates” (J Med Chem, 2022).

In brackets after ≈: the same amount, converted by molar mass. Activity calls are given as the source filed them. The calls are words filed in the database; no cut-off is given here.

A word on the inhibition: it is the share of the control response that was lost under treatment. For orientation: Ki means a measure of affinity in units of concentration, obtained from inhibition or displacement. What is called MIC is the lowest concentration found to suppress growth.

Chain of Insulin-degrading enzyme (Homo sapiens) (P14735 whole entry): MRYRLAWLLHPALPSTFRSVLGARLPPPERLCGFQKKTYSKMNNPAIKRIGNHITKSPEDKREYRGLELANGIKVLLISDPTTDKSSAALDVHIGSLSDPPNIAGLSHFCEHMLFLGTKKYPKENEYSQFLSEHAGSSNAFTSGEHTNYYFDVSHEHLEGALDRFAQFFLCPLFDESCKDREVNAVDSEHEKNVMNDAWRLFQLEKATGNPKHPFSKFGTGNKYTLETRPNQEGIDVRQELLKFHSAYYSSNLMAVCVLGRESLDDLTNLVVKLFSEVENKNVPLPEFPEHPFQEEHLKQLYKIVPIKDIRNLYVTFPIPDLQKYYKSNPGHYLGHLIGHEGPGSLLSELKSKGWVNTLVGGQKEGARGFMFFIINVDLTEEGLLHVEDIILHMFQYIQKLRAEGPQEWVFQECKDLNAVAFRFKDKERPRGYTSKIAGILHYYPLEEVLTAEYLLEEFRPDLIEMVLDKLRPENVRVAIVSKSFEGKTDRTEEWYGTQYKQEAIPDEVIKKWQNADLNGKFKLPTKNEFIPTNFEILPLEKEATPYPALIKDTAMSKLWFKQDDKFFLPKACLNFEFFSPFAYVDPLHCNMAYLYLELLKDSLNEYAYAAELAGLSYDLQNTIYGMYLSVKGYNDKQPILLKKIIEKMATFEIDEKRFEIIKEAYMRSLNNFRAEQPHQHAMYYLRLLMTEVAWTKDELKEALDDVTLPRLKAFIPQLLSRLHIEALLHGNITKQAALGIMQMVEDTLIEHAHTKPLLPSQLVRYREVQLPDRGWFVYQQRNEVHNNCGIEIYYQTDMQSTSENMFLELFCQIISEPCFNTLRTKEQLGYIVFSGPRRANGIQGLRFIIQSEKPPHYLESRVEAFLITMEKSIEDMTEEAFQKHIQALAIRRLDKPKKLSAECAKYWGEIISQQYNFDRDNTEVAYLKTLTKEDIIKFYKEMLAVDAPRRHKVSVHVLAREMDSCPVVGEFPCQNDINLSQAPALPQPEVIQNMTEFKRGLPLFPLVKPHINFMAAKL

On to `O=C(C[C@H](Cc1ccc2ccccc2c1)n1cc(CNC(=O)c2ccc(F)cc2)nn1)NO`, for which, in [1], the inhibition is 65%.

In the case of `O=C(O)[C@H](CCCn1c(-c2ccccc2)n[nH]c1=S)N(Cc1cccnc1)Cc1cccnc1`, the Ki in [2] was determined as 0.52 µM; in [13], 2.6 µM; in [14] it was 0.42 µM. Besides, the inhibition in the test with Bacteria [3] was 67%; in the test on Bacteria [6], less than 30%. The MIC with Pseudomonas aeruginosa [4] stood at 128 µg/mL; in the test with Escherichia coli [7], 64 µg/mL; with Klebsiella pneumoniae [8], 4 µg/mL; in the test on Klebsiella pneumoniae [10], 1 µg/mL. Also, the inhibition entry with Bacteria [5], with Bacteria [9], in the test on Bacteria [11] and with Bacteria [12] was “Active” each time.

Regarding `CC(C)(C)OC(=O)N[C@@H](CCCn1c(-c2ccccc2)n[nH]c1=S)C(=O)O`, the Ki entry in [15] was “Not Active”; in [16], 1.95 µM; in test [17], 30.8 µM; in test [18], 1.51 µM. The compound further returned an inhibition in the test on Bacteria [19] of 35%.

`O=C(Nc1ccccc1)NC(CCCn1c(-c2ccccc2)n[nH]c1=S)C(=O)O` (centres undefined): the Ki result in test [15] was “Not Active”; in test [20], “Not Active”; in test [16] it was 6.93 µM; in test [18], 4.14 µM.

For `C[C@@H](O)[C@H]1C(=O)N2C(C(=O)O)=C(S[C@@H]3CN[C@H](C(=O)N(C)C)C3)[C@H](C)[C@H]12` [MEROPENEM], the MIC in the test with Pseudomonas aeruginosa [21] turned out to be 128 µg/mL (≈ 334 µM); against Escherichia coli [22], 64 µg/mL (≈ 167 µM).

As for `O=C(O)[C@H](CCCn1c(-c2ccccc2)n[nH]c1=S)N(Cc1cncs1)Cc1cncs1`, the Ki in test [23] stood at 28 µM; in test [2] it was 0.14 µM; in test [13], 0.3 µM; in [14], 0.1 µM. The MIC in the test with Pseudomonas aeruginosa [4] was determined as 128 µg/mL; in the test on Escherichia coli [7], 32 µg/mL; in the test with Klebsiella pneumoniae [8], 1 µg/mL; with Klebsiella pneumoniae [10], 1 µg/mL. In addition, the inhibition entry with Bacteria [5], with Bacteria [9], in the test with Bacteria [11] and in the test on Bacteria [12] was “Active” each time. Also, the inhibition in the test on Bacteria [6] was less than 30%.

Turning to `O=C(O)CCCCn1c(-c2ccccc2)n[nH]c1=S`, the Ki result is “Not Active” in test [15]; “Not Active” in test [20]; 2.81 µM in test [16]; 13.9 µM in [17]; 1.13 µM in [18]. Also, the inhibition with Bacteria [24] is 57%.
